Measured values gathered from unrelated publications.
Medium: plasma

CCOC(=O)[C@@]12C[C@@H]1[C@@H](n1ccc3c(NC)nc(C#Cc4ccc(Cl)s4)nc31)[C@H](O)[C@@H]2O
MRT(0-t) (male Sprague-Dawley rat; oral; 3 mg/kg): 2.44 h

O=C(Nc1cc(F)c(F)c(F)c1)c1ccc(F)c(S(=O)(=O)NCc2cccc(B(O)O)c2)c1
MRT(0-t) (male Sprague-Dawley rat; intravenous; 2 mg/kg): 0.73 h

COc1nc(-c2cc(C)c(N[C@@H](C)c3cc(F)cc(F)c3)nn2)ccc1-n1cnc(C)c1
MRT(0-t) (male Sprague-Dawley rat; intravenous; 1 mg/kg; single dose): 3.28 h

Cc1nc(Nc2ncc(C(=O)Nc3c(C)cccc3Cl)s2)cc(N2CCN(CCO)CC2)n1
MRT (female Sprague-Dawley rat; intravenous; 5 mg/kg): 3.78 h

COc1ccc(C(C)=O)c(O)c1
MRT(0-t) (male Sprague-Dawley rat; oral; 100 mg/kg): 3.83 h

CCc1cc(OC)c2nccc(N3CCc4c(cc(Cn5ccnc5)cc4-c4cn(C)nc4C(F)(F)F)C3=O)c2c1
MRT(0-inf) (male Sprague-Dawley rat; intravenous; 3 mg/kg): 1 h

Oc1c(Br)cc(Cl)c2cccnc12
MRT (Sprague-Dawley rat; oral; 20 mg/kg): 6.8 h

N#Cc1ccc(Nc2nc(N)cc(Oc3c(F)cc(-c4ccc(C#N)cc4)cc3F)n2)cc1
MRT(0-inf) (Sprague-Dawley rat; intravenous; 1 mg/kg): 1.56 h

CCc1cc(C(=O)NC)c2nccc(N3CCc4c(cc(Cn5ccnc5)cc4-c4cn(C)nc4C(F)(F)F)C3=O)c2c1
MRT(0-inf) (male Sprague-Dawley rat; oral; 100 mg/kg): 10.6 h

CNCc1cc(-c2ccccc2F)n(S(=O)(=O)c2cccnc2)c1
MRT(0-inf) (Sprague-Dawley rat; oral; 10 mg/kg): 2.47 h

C#Cc1cccc(Nc2ncnc3cc(OCCOC)c(OCCOC)cc23)c1
MRT(0-t) (male Sprague-Dawley rat; oral; 12 mg/kg; single dose): 5.07 h

CCc1nc(C(N)=O)c(Nc2ccc(N3CCC(N4CCN(C)CC4)CC3)c(OC)c2)nc1NC1CCOCC1
MRT(0-t) (male Sprague-Dawley rat; oral; 10 mg/kg): 19.5 h
